# Reference: ChEMBL document CHEMBL2440038, “Arylthioamides as H2S Donors: l-Cysteine-Activated Releasing Properties and Vascular Effects in Vitro and in Vivo” (ACS Med Chem Lett, 2013)
# Calls of active or inactive are those of the source. The rule behind the calls is not given here.
# Experiments:
# [1] = system: Rattus norvegicus; assay: Reduction of systolic blood pressure in rat at 0.1 mg/kg, po (reference value: 102% +/- 1%); assay type: functional, Artery; parameters: scale not given: the % may be the effect or the level left
# [2] = Activation of KATP channel in HASMC assessed as membrane hyperpolarization at 1 mM using DiBac4(3) dye by spectrofluorimetric analysis relative to LCRK; settings: Homo sapiens
# Outline: (§1)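 Cultured human aortic smooth muscle cells; membrane potential followed as change in relative fluorescence of a potential-sensitive dye. Test agent added at increasing concentrations up to 1 mM. Response expressed as % of maximal hyperpolarization produced by levcromakalim 10 μM (reference KATP opener). Mean with SEM.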
# [3] = system: Aorta; assay: Inhibition of noradrenaline-induced vasoconstriction in Wistar rat endothelium-denuded thoracic aortic ring at 1 mM after 20 mins; assay type: functional, tissue-based
# Outline: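 Endothelium-denuded rat aortic rings preincubated with test agent, NaHS or vehicle, then given cumulative noradrenaline. Contraction expressed as % of a prior response to 60 mM KCl.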
# [4] = Activation of KATP channel in HASMC assessed as membrane hyperpolarization using DiBac4(3) dye by spectrofluorimetric analysis relative to LCRK; settings: Homo sapiens; outline: as §1
# [5] = Induction of H2S release in Tyrode buffer after 15 mins; assay type: physicochemical; settings: 0.25 h
# Outline: (§2)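 Incubation in Tyrode buffer, the medium used for functional tests, with or without rat aortic ring tissue. No L-cysteine or glutathione added. H2S recorded continuously by amperometry; concentration reported 15 min after addition. Mean with SEM.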
# [6] = Induction of H2S release in Tyrode buffer in presence of Wistar rat endothelium-denuded thoracic aortic ring; assay type: functional; settings: TDE = time-dependent effect; outline: as §2
# [7] = Induction of H2S release in PBS buffer 10x at pH 7.4 at 1 mM in presence of glutathione; assay type: physicochemical; settings: pH 7.4, 1000 µM
# Outline: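 Release measured amperometrically in assay buffer (pH 7.4, 35–37 °C), test agent 1 mM, with reduced glutathione added as the thiol. Continuous H2S–time curves recorded. Mean with SEM.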
Activity [4],Activity [5],Activity [7],Structure (SMILES),Activity [1],Activity [2],inhibition [3],Activity [6]
,,,[Na+].[SH-] [SODIUM HYDROSULFIDE],91%,52%,Active,
Dose-dependent effect,0.24 µM,Active,NC(=S)c1ccc(O)cc1,89%,79%,Active,tde
